# Counter-ions that a name gives are not always drawn. Calls of active or inactive are those of the source. The rule behind the calls is not given here.
# Legend:
# Assay type in all cases: functional, cell-based
# [1] = system: KB; assay: Cytotoxicity against human KB cells after 48 hrs by MTT assay
# How it was run: (§1)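 Exponential-phase cells plated, allowed 24 h to establish, then exposed to compound dilutions for 48 h. MTT added (0.1 mg/well) for 4 h, supernatant removed, formazan dissolved in DMSO, absorbance read at 570 nm. IC50 taken as concentration giving 50% growth inhibition; mean ± SD of three experiments run in triplicate.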
# [2] = system: MCF7; assay: Cytotoxicity against human MCF7 cells after 48 hrs by MTT assay; how it was run: as §1
# [3] = system: PC-12; assay: Induction of neurite outgrowth in rat PC12 cells at 10 uM after 2 days by phase-contrast microscope
# How it was run: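 PC12 cells kept in DMEM with 10% heat-inactivated fetal calf serum, 5% horse serum, penicillin 50 units/mL and streptomycin 50 µg/mL at 37 °C, 5% CO2. Seeded at 1 × 10^4 cells/mL, cultured one day, then medium replaced with fresh medium containing compound. Cultured 2 days; neurite outgrowth observed by phase-contrast microscopy against untreated control.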
# [4] = system: K562; assay: Cytotoxicity against human K562 cells after 48 hrs by MTT assay; settings: K562, 48 h; how it was run: as §1
SMILES,Activity [1],Activity [2],Activity [3],IC50 [4]
C/C=C\[C@H](O)[C@H](O)C1=C(C)C(=O)[C@]2(O1)C(=O)N[C@@](OC)(C(=O)c1ccccc1)[C@@H]2O,inactive,inactive,–,–
CC/C=C\[C@H](O)[C@H](O)C1=C(C)C(=O)[C@]2(O1)C(=O)N[C@@](OC)(C(=O)c1ccccc1)[C@@H]2O,inactive,inactive,Active,–
C=CC(C)(C)c1[nH]c2cccc3c2c1C[C@@H]1[C@@H]3[C@@H](O)[C@@H](C)CN1C,inactive,inactive,inactive,41 µM
C=CC(C)(C)c1[nH]c2cccc3c2c1C[C@@H]1[C@@H]3C[C@@H](C)CN1C,inactive,inactive,inactive,3.1 µM
COc1cccc2c1C(=O)c1c(O)c3c(c(O)c1C2=O)C[C@@](O)(C(=O)CO)C[C@@H]3O[C@H]1C[C@H](N)[C@H](O)[C@H](C)O1 [DOXORUBICIN HYDROCHLORIDE],–,–,–,1.2 µM
C[C@@H]1N[C@@H]2N(C1=O)c1ccccc1[C@@]21C[C@@H](n2cnc3ccccc3c2=O)C(=O)O1,inactive,inactive,inactive,–
COc1ccc2c(C[C@@H]3NC(=O)[C@@H]4CCCN4C3=O)c(CC=C(C)C)[nH]c2c1 [TRYPROSTATIN A],inactive,inactive,inactive,41 µM
COc1ccc2c(c1)NC(=O)[C@@]21C[C@H]2C(=O)N3CCC[C@H]3C(=O)N2[C@H]1C=C(C)C,inactive,inactive,inactive,–
COc1ccc2c3c4n(c2c1)[C@H](C=C(C)C)OOC(C)(C)C[C@@H]4N1C(=O)[C@@H]2CCCN2C(=O)[C@]1(O)[C@H]3O [VERRUCULOGEN],inactive,inactive,inactive,41 µM
CS[C@]1(CO)C(=O)N2[C@H]3C(=CC=CC3O)C[C@@]2(SC)C(=O)N1C (stereo partly specified) [DIMETHYLGLIOTOXIN],inactive,inactive,inactive,41 µM
CC(C)=CCc1[nH]c2ccccc2c1C[C@@H]1NC(=O)[C@@H]2CCCN2C1=O [TRYPROSTATIN B],inactive,inactive,inactive,41 µM
COc1ccc2c(c1)NC(=O)[C@@]21C=C2C(=O)N3CCC[C@H]3C(=O)N2[C@H]1C=C(C)C,inactive,inactive,inactive,–
CC(C)=C[C@H]1c2[nH]c3ccccc3c2C[C@H]2C(=O)N3CCC[C@H]3C(=O)N21,inactive,inactive,inactive,–
COc1ccc2c3c([nH]c2c1)[C@H](C=C(C)C)N1C(=O)[C@@H]2CCCN2C(=O)[C@@H]1C3 [FUMITREMORGIN],inactive,inactive,inactive,41 µM

# — ChEMBL document CHEMBL1151834, “Bioactive alkaloids from endophytic Aspergillus fumigatus” (J Nat Prod, 2009)
